Test results taken from ChEMBL document CHEMBL1142176, “Antileishmanial effect of 3-aminooxy-1-aminopropane is due to polyamine depletion” (Antimicrob Agents Chemother, 2007).
The source made the active and inactive calls. No cut-off for these calls is given here.

What was measured:
[1] = system: Leishmania donovani; assay: Growth inhibition of Leishmania donovani amastigotes S1 LV patient isolate in J774A.1 cells after 5 days; assay type: functional, organism-based; settings: J774.A1, 120 h
Outline: (§1)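 J774A.1 murine macrophages kept at 37°C in RPMI 1640 with 10% FBS. 1 x 10^5 cells per well were infected with 1 x 10^6 stationary-phase luciferase-expressing (pGL-NEO LUC) promastigotes in M-199 with 10% FBS. Free parasites were washed off after 3 h, then drug was added at a range of concentrations for 5 days. Luciferase was read from washed adherent macrophages, and IC50 was taken from a concentration vs RLU plot.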

[2] = system: Leishmania donovani; assay: Reversal of growth inhibition of Leishmania donovani promastigotes at 50uM after 48 hrs of 1 mM putrescine treatment; assay type: functional, organism-based
Outline: (§2)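 Promastigotes grown at 22°C in M-199 (Hanks' salts, 25 mM HEPES, 10% FBS, 100 µg/ml gentamicin) with 50 µM drug. 1 mM putrescine or spermidine was added after 24 h or 48 h of treatment. Growth was followed over 120 h by hemocytometer counts every 24 h. Mean ± SD of three determinations.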

[3] = system: Leishmania donovani; assay: Growth inhibition of Leishmania donovani SAG-resistant R2 LV patient isolate amastigotes in J774A.1 cells after 5 days; assay type: functional, organism-based; settings: J774.A1, 120 h; outline: as §1
[4] = biological target: T1, Ornithine decarboxylase (Leishmania donovani) (UniProt P27116); assay: Inhibition of ODC in Leishmania donovani promastigotes at 50 uM after 48 hrs
T1 sequence (whole entry): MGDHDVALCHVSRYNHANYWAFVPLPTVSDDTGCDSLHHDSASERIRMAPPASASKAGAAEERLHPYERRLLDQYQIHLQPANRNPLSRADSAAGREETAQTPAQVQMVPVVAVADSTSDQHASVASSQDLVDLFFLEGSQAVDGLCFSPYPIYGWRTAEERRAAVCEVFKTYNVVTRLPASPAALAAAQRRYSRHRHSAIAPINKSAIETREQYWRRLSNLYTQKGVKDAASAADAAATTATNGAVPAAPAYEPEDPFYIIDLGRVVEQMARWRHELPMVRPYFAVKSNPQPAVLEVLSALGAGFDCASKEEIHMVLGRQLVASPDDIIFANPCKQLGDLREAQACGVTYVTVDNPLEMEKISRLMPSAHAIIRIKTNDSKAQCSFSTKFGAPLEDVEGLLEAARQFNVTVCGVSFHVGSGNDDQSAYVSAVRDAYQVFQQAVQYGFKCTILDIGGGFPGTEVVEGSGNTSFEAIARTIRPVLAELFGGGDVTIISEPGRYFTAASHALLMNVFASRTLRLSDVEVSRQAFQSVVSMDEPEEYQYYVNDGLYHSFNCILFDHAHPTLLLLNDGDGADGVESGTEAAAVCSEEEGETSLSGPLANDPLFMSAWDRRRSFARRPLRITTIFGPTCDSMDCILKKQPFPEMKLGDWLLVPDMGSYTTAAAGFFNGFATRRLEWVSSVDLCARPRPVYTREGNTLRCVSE
Outline: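 Late-log promastigotes (1 x 10^7) were treated 48 h, then washed in PBS and freeze-thaw lysed in 50 mM Tris-HCl pH 7.5, 10 µM EDTA, 2.5 mM DTT. Released 14CO2 is expressed as nmol CO2/mg protein/h (Bradford). Mean ± SD, n = 3.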

[5] = system: Leishmania donovani; assay: Growth inhibition of Leishmania donovani AG83 amastigotes transfected with episomal ODC gene construct overproducing ODC; assay type: functional, organism-based
[6] = system: Leishmania donovani; assay: Reduction of spermidine level in Leishmania donovani promastigotes at 50 uM after 48 hrs relative to control; assay type: functional; set-up: scale not given: the % may be the effect or the level left
Outline: (§3)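 Log-phase promastigotes (1 x 10^7) were exposed 48 h and pelleted at 2,000 x g, 4°C. Acid extracts were dansyl-chloride derivatized before column and analysed by C18 reversed-phase HPLC. Values are vs untreated controls, mean ± SD (n = 3), Student's t test, P < 0.05.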

[7] = system: Leishmania donovani; assay: Reversal of growth inhibition of Leishmania donovani promastigotes at 50 uM after 24 hrs of 1 mM spermidine treatment; assay type: functional, organism-based; outline: as §2
[8] = system: Leishmania donovani; assay: Reduction of trypanothione level in Leishmania donovani promastigotes at 50 uM after 48 hrs relative to control; assay type: functional; set-up: scale not given: the % may be the effect or the level left
Outline: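 Log-phase promastigotes were treated 48 h before harvest, compared with untreated controls. Mean ± SD, n = 3, Student's t test.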

[9] = system: Leishmania donovani; assay: Reduction of putrescine level in Leishmania donovani promastigotes at 50 uM for after 48 hrs relative to control; assay type: functional; set-up: scale not given: the % may be the effect or the level left; outline: as §3
[10] = system: Leishmania donovani; assay: Reversal of growth inhibition of Leishmania donovani promastigotes at 50uM after 24 hrs of 1 mM putrescine treatment; assay type: functional, organism-based; outline: as §2
[11] = system: Leishmania donovani; assay: Growth inhibition of Leishmania donovani SAG-resistant R1 LV patient isolate amastigotes in J774A.1 cells after 5 days; assay type: functional, organism-based; settings: J774.A1, 120 h; outline: as §1
[12] = system: Leishmania donovani; assay: Growth inhibition of Leishmania donovani SAG-resistant GE1 LV patient isolate amastigotes in J774A.1 cells after 5 days; assay type: functional, organism-based; settings: J774.A1, 120 h; outline: as §1
[13] = system: Leishmania donovani; assay: Growth inhibition of Leishmania donovani SAG-resistant R2 LV patient isolate promastigotes in J774A.1 cells after 5 days; assay type: functional, organism-based
[14] = system: Leishmania donovani; assay: Reversal of growth inhibition of Leishmania donovani promastigotes at 50 uM after 48 hrs of 1 mM spermidine treatment; assay type: functional, organism-based; outline: as §2
[15] = system: Leishmania donovani; assay: Growth inhibition of Leishmania donovani SAG-resistant GE1 LV patient isolate promastigotes in J774A.1 cells after 5 days; assay type: functional, organism-based
[16] = system: J774.A1; assay: Growth inhibition of J774A.1 macrophage cells after 24 hrs by MTT method; assay type: functional, cell-based; settings: Mus musculus, J774.A1, 24 h
Outline: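 J774A.1 murine macrophages kept at 37°C in RPMI 1640 with 10% FBS. Viability was read 24 h after drug addition.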

[17] = system: Leishmania donovani; assay: Growth inhibition of Leishmania donovani promastigotes S1 LV patient isolate in J774A.1 cells after 5 days; assay type: functional, organism-based
[18] = system: Leishmania donovani; assay: Growth inhibition of Leishmania donovani SAG-resistant R1 LV patient isolate promastigotes in J774A.1 cells after 5 days; assay type: functional, organism-based
[19] = system: Leishmania donovani; assay: Growth inhibition of wild type Leishmania donovani AG83 promastigotes after 72 hrs by MTT method; settings: AG83, 72 h
[20] = system: Leishmania donovani; assay: Growth inhibition of wild type Leishmania donovani AG83 amastigotes in J774A.1 after 5 days by luciferase reporter assay; settings: AG83, J774.A1, 120 h
[21] = system: Leishmania donovani; assay: Growth inhibition of Leishmania donovani AG83 promastigotes transfected with episomal ODC gene construct overproducing ODC; assay type: functional, organism-based
Outline: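 Late-log-phase promastigotes, cultured at 22°C in M-199 (Hanks' salts, 25 mM HEPES, 10% FBS, gentamicin), were exposed to drug for 72 h. MTT was then added for 4 h, the reaction was stopped with acidic isopropanol, and absorbance was read at 570 nm to give IC50. Two or more independent experiments were run in triplicate.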

NCCCON
IC50 [1]: 10 µM | Activity [2]: Active | IC50 [3]: > 200 µM | inhibition [4]: 76% | IC50 [5]: > 100 µM | Activity [6]: 44% | Activity [7]: Active | Activity [8]: 79% | Activity [9]: 70% | Activity [10]: Active | IC50 [11]: > 200 µM | IC50 [12]: > 200 µM | IC50 [13]: 46 µM | Activity [14]: Active | IC50 [15]: > 400 µM | IC50 [16]: > 200 µM | IC50 [17]: 19 µM | IC50 [18]: > 400 µM | IC50 [19]: 42 µM | IC50 [20]: 5 µM | IC50 [21]: 155 µM

NCCCC(N)(C(=O)O)C(F)F (stereo not drawn) [EFLORNITHINE]
IC50 [19]: > 10000 µM | IC50 [20]: 50 µM
